Only some compounds are listed: those with a hit (about 9.6% of all), similar ones and a draw of the others.
PMI act satM6P – activators of human phosphomannose isomerase at near-saturating mannose 6-phosphate | activation factor at 20 µM | hit rate 0.34% among 190,000 | coupled PMI enzyme assay, resazurin fluorescence, 20 min; stronger effect = higher value; 1 = untreated enzyme, 0 = substrate-free blank | P34949;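 active = activation factor of 2 or more at 20 µM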
Target sequence (P34949 whole entry, looked up): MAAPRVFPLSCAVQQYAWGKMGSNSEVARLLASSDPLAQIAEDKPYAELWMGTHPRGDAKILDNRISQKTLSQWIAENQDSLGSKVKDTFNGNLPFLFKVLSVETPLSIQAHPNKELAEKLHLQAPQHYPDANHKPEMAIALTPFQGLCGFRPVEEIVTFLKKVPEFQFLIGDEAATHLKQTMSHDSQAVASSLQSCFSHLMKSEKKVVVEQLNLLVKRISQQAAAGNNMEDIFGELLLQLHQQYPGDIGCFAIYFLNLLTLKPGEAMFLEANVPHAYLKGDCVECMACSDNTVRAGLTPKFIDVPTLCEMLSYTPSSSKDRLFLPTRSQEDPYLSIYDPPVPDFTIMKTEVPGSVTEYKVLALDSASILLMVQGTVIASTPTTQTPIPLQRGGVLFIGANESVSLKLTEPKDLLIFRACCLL
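Test system: Human PMI in coupled enzyme assay | Input: 15 ng/mL PMI | Medium: HEPES-buffered pH 7.4 with magnesium and detergent | Compound: One concentration, 20 µM, in 1% DMSO | Incubation: Enzyme reaction with compound 20 min at room temperature | Detection: Diaphorase-driven resazurin-to-resorufin fluorescence, excitation 544, emission 590 nm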
PMI act – phosphomannose isomerase (human) activation; P34949; purified human PMI, coupled resazurin fluorescence, 20 min; stronger effect = higher value; 1 = vehicle control, 0 substrate-free wells; activation factor at 20 µM; hit rate 0.005% among 190,000; AID 1214;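 active = activation factor of 2 or more at 20 µM, relative to plate controls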
HCT116 PTEN-null – PTEN-deleted cell growth suppression. viability, % at 10 µM. hit rate 1.2% among 140,000. HCT116 PTEN-null viability, CellTiter-Glo, 60 h; stronger effect = lower value;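 active = viability at or below a set limit, 4 SD under the median of all tested compounds, cut at about 3.7% in these data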;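 also: PTEN knockout HCT116 line with beta catenin targeted HCT116 as companion control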
L major viab – reduces viability of Leishmania major promastigotes; inhibition, % at 10 µM; hit rate 9% among 200,000; resazurin fluorescence viability; in the data active = inhibition above about 50%;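 also: promastigotes grown with compound for 44 hours at 28 °C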
bCat KO growth – beta-catenin-lacking colon tumor cell growth suppression. HCT116 beta-catenin knockout viability, CellTiter-Glo, 60 h; stronger effect = lower value. viability, % at 10 µM. hit rate 1.5% among 140,000;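 active = viability at or under a set limit, the compound median less 4 SD, cut at about 6% in these data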
Large screens that a line does not name were inactive.

Cc1ccc(C)c(NC(=O)CSc2nc3ccc(N4C(=O)c5ccccc5C4=O)cc3s2)c1	L major viab 98.6
O=C(NNc1ccccc1Br)C(O)(c1cccc(C(F)(F)F)c1)c1cccc(C(F)(F)F)c1	HCT116 PTEN-null 2.1, bCat KO growth 1.9
O=[N+]([O-])c1cc(S(=O)(=O)c2ccc(N3CCCCC3)c([N+](=O)[O-])c2)ccc1N1CCCCC1	L major viab 95
CCOC(=O)N1CCN(c2cc(N3CCOCC3)c(F)cc2[N+](=O)[O-])CC1	none (no result: HCT116 PTEN-null, bCat KO growth)
O=C(N/N=C/c1c[nH]c2ccccc12)c1ccncc1	L major viab 55.8
N#CC(C#N)=Cc1cc2ccccc2nc1N1CCCCC1	L major viab 82
Cc1onc(-c2ccccc2)c1C(=O)N1CCCc2ccccc21	L major viab 98.4
C=CCc1cc(Cl)ccc1OCCNCCN1CCOCC1	L major viab 95.0 (no result: HCT116 PTEN-null, bCat KO growth)
CC(C)(C)c1ccc(CN2N=Nc3ccccc3S2(=O)=O)cc1	L major viab 100.5
Cc1cc(=S)cc(C)n1CCCO	PMI act satM6P 2
Cc1cc(C)cc(-n2c(C)nc3cc(C(=O)O)ccc32)c1	none (no result: HCT116 PTEN-null, bCat KO growth)
O=C(CS(=O)(=O)c1ccccc1)Nc1nc(-c2ccccc2)cs1	none
CC1CCN(c2nc(/C=C/c3ccccc3)nc3ccccc23)CC1	L major viab 63
CCC(c1nnnn1C(C)(C)C)N(Cc1cccs1)Cc1cc2cc(C)c(C)cc2n2nnnc12 (stereo not given)	L major viab 78 (no result: PMI act satM6P, PMI act, HCT116 PTEN-null, bCat KO growth)
CC(=O)NCCCNS(=O)(=O)c1ccc(C)cc1	none (no result: HCT116 PTEN-null, bCat KO growth)
CC(Oc1cccc(Cl)c1)C(=O)NCc1ccc(S(N)(=O)=O)cc1 (stereo not given)	none (no result: HCT116 PTEN-null, bCat KO growth)
Cc1ccc(NC(=O)/C(=C/c2cccc([N+](=O)[O-])c2)NC(=O)C2CCCCC2)cc1	none
O=C(c1ccccc1)C(CCC(CN1CCOCC1)C(=O)c1ccccc1)CN1CCOCC1 (stereo not given)	HCT116 PTEN-null 1.9, L major viab 100.5, bCat KO growth 1.9
Cc1cccc(/C=N/NC(=O)c2cc(-c3cccnc3)nc3c2c(C)nn3-c2ccccc2)c1	L major viab 62.5
CCOC(=O)C(=O)c1csc(NC(=O)CCSc2ccc(C)cc2)n1	none (no result: HCT116 PTEN-null, bCat KO growth)
CCOC(=O)c1ccc(NC(=O)COc2ccc(CNCCO)cc2OCC)cc1	none (no result: HCT116 PTEN-null, bCat KO growth)
COc1ccc(C(=O)N/N=C/c2ccc(OC)c(OS(=O)(=O)c3ccccc3)c2)cc1	L major viab 91.4
CCOc1cc(S(=O)(=O)n2ccc(C)n2)ccc1Br	none (no result: HCT116 PTEN-null, bCat KO growth)
COc1ccc(/C=C\C(=O)c2c(O)ccc3c(C)cc(=O)oc23)cc1	L major viab 99.8
CCn1nnnc1-c1ccc(OC)c(S(=O)(=O)NCCc2ccccc2)c1	none
CCOc1ccc(S(=O)(=O)Nc2ccc(C(=O)N/N=C/c3c(C)nn(-c4ccccc4)c3N3CCCC3)cc2)cc1	none
COc1ccc(C(O)P(=O)(OCC(C)C)OCC(C)C)c(OC)c1 (stereo not given)	L major viab 65.2
COc1cc(/C=N/NC(=O)CCC(=O)NCc2ccccc2)cc(OC)c1OC	HCT116 PTEN-null 0.3, bCat KO growth 0.4
Cc1cc2c(cc(C(=O)OC(C(=O)NCc3ccco3)C(C)C)n2C)o1 (stereo not given)	L major viab 99
O=C(c1cc2ncccn2n1)N1CCc2c([nH]c3ccccc23)C1c1ccccc1F (stereo not given)	L major viab 56.4 (no result: PMI act satM6P, PMI act, HCT116 PTEN-null, bCat KO growth)
CCN(CC)CCCNC(=O)c1ccc(N2CCCCC2)c(NS(=O)(=O)c2ccc(C)cc2)c1	L major viab 99 (no result: HCT116 PTEN-null, bCat KO growth)
C1CCc2c(nc3nnnn3c2NC2CCCC2)C1	none
COc1ccc2c(c1)Cc1sc(NC(=O)c3cccnc3)nc1-2	L major viab 55 (no result: HCT116 PTEN-null, bCat KO growth)
O=C(COc1cccnc1[N+](=O)[O-])NCc1cccs1	none (no result: HCT116 PTEN-null, bCat KO growth)
CCOc1ccccc1Nc1nc(-c2sc(NC(=O)c3cccc(Cl)c3)nc2C)cs1	bCat KO growth 5.1
Cc1ccc2c(c1)[C@@H]1CN(C)CC[C@@H]1N2S(=O)(=O)c1ccc(F)cc1	L major viab 88
COc1cccc(NC(=S)N(CCCN2CCCC(C)C2)Cc2cccs2)c1 (stereo not given)	L major viab 99.7 (no result: HCT116 PTEN-null, bCat KO growth)
CCOC(=O)c1[nH]c2c(c1-c1ccccc1)C(=O)CC(c1ccc(OC)c(OC)c1)C2 (stereo not given)	L major viab 54
O=C(COC(=O)c1ccncc1)c1ccc(Cl)c(Cl)c1	none (no result: PMI act satM6P, PMI act, HCT116 PTEN-null, bCat KO growth)
O=C(Nc1ccccc1SCC1CSc2nc3ccccc3c(=O)n21)c1ccccc1 (stereo not given)	none

From PubChem
